Sampled rows, rich in hits. Any-hit rate of the full collection: about 2.5%.
E coli Lon inh = inhibitors of E. coli Lon protease, primary screen, biochemical, fluorescence polarization; AID 602123, 2011; inhibition, % at 7.94 µM; purified E. coli Lon protease; 0.42% of 360,000 active; P0A9M0; in the data active = inhibition above about 13%, passing the limit was not always enough
Target sequence (P0A9M0 whole entry, looked up): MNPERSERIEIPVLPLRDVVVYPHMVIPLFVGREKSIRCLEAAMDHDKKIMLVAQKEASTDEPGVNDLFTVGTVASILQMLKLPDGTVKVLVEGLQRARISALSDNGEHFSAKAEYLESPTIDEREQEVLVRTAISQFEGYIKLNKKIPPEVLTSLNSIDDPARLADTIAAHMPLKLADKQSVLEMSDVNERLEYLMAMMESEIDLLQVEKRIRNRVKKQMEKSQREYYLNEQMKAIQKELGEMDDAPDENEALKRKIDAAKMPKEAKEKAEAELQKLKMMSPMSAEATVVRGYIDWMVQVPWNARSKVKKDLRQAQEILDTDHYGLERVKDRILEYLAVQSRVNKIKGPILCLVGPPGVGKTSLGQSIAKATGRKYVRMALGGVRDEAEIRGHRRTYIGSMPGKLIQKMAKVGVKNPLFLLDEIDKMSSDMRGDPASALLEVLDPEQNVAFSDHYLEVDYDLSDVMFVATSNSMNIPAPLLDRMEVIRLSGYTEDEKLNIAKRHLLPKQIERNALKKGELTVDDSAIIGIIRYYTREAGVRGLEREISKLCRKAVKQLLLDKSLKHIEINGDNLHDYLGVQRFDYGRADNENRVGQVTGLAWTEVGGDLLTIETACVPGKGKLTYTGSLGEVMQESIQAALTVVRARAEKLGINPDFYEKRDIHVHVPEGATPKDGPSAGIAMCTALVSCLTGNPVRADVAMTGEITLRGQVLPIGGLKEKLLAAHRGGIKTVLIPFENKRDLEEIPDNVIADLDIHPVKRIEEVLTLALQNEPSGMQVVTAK
TDP2 absorb = human TDP2 enzyme inhibitors, primary screen, biochemical, epi absorbance, recombinant enzyme; T5PNP hydrolysis, p-nitrophenol absorbance 415 nm; inhibition, % at 12.8 µM; 0.34% of 370,000 active;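 active = inhibition above the mean of all tested compounds plus 3 SD, set per campaign, cut at about 25% in these data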
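Incubation: 2 h at 37 °C; Test system: recombinant human TDP2; Quantity: enzyme 120 nM; Read-out basis: percent inhibition; Medium: 50 mM Tris-HCl pH 7.5 with Mg2+, KCl, DTT, BSA; Repeats: single replicate; Compound: 12.8 µM single point, 1% DMSO; Signal: epi absorbance; Reagent: 5 mM T5PNP chromogenic substrate; Benchmarks: no-enzyme high, DMSO-plus-enzyme low.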
GSTO1 counter = inhibitors of recombinant GSTO1, primary screen, counter-screen for RBBP9 inhibitor project, biochemical, fluorescence polarization; Glutathione S-transferase omega-1 (Homo sapiens), P78417; activity-based probe fluorescence polarization; inhibition, % at 5.96 µM; 1.1% of 300,000 active;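 active = inhibition above the campaign mean inhibition plus 3 SD, cut at about 35% in these data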
PAD4 inh = human PAD4 inhibitors, primary screen, biochemical, fluorescence polarization, 1536-well format; Protein-arginine deiminase type-4 (Homo sapiens), Q9UM07; recombinant PAD4, RCA probe fluorescence polarization; inhibition, % at 6.36 µM; 0.41% of 330,000 active; AID 485272, 2010;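 active = percent inhibition above a cutoff equal to the mean of all tested compounds plus 3 SD, cut at about 15% in these data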
PRMT1 inh = PRMT1 methyltransferase inhibitors, primary screen, biochemical, fluorescence polarization | Protein arginine N-methyltransferase 1 (Homo sapiens), Q99873 | recombinant PRMT1, activity-based probe fluorescence polarization | inhibition, % at 2.79 µM | 1.3% of 370,000 active | AID 652257, 2013;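 active = inhibition above about 21% made by adding two undisclosed values, limit read from the data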
eLon confirm = E. coli Lon protease inhibitor retest, confirmation, biochemical, fluorescence polarization | purified E. coli Lon | 31% of 1,400 active | AID 602230, 2012 | shares compounds with E coli Lon inh | inhibition, % at 7.94 µM; in the data active = inhibition above about 16%
Large screens that a line does not name were inactive (follow-up assays come after a bar, where shown).

Oc1cc(CNCc2ccccc2)c(O)cc1CNCc1ccccc1	E coli Lon inh 51.9 (no result: GSTO1 counter, PAD4 inh) | eLon confirm inactive
CCCNC(=O)c1ccc2c(=O)c(O)c(-c3ccsc3)[nH]c2c1	E coli Lon inh active (no result: TDP2 absorb, PRMT1 inh) | eLon confirm 181.6
O=C(CCN1C(=O)C2CC=C(Cl)CC2C1=O)N1CCCCC1 (centres undefined)	E coli Lon inh 29.2 | eLon confirm 52.2
O=C(NC1CCCCN(Cc2ccc(Cl)cc2)C1=O)c1ccccn1 (centres undefined)	none (no result: E coli Lon inh, GSTO1 counter, PAD4 inh)
Cc1cc(Cl)ccc1NNC(=O)c1cccs1	none
Cc1ccc(Cn2c(=O)sc3ccccc3c2=O)cc1	none
Cc1ccc(-c2[nH]c3cc(C(N)=O)ccc3c(=O)c2O)cc1	E coli Lon inh 76.1 | eLon confirm 45.8
CCCNC(=O)c1ccc2c(=O)c(O)c(-c3ccc(C)cc3)[nH]c2c1	E coli Lon inh 159.8 | eLon confirm 141.0
Cc1ccc(OCC(=O)N/N=C2\CC(=O)CC(C)(C)C2)c(Br)c1	E coli Lon inh 15.2 (no result: GSTO1 counter, PAD4 inh) | eLon confirm inactive
O=C(CSc1nnc2c(n1)[nH]c1ccccc12)Nc1ccc(S(=O)(=O)Nc2ncccn2)cc1	E coli Lon inh 17.9 (no result: GSTO1 counter, PAD4 inh) | eLon confirm 27.8
CCCNC(=O)c1ccc2c(=O)c(O)c(-c3ccc(OC)cc3)[nH]c2c1	E coli Lon inh 172.3 (no result: TDP2 absorb, PRMT1 inh) | eLon confirm 112.0
C=CCN1C=C2C(=O)C(C)(OC(=O)C3CCCC3)C(=O)C(c3ccccc3)=C2C=C1CCCC(=O)OC (centres undefined)	none
O=C(Nc1ccc(Cl)cc1)C1CCCN1S(=O)(=O)c1cccc2cccnc12 (centres undefined)	none (no result: E coli Lon inh, GSTO1 counter, PAD4 inh)
O=C(CN1CCc2onc(-c3ccc(-n4cc(COc5ccc([N+](=O)[O-])cc5)nn4)cc3)c2C1=O)N1CCOCC1	none (no result: E coli Lon inh, GSTO1 counter, PAD4 inh)
O=C1N=C(N2CCOCC2)SC1=Cc1ccco1	none (no result: GSTO1 counter, PAD4 inh)
O=C(COC(=O)c1cc2ccccc2cc1O)NC1CCCCC1	E coli Lon inh 25.6 (no result: GSTO1 counter) | eLon confirm inactive
CC(=O)/C(C[N+]1(C)CCCCC1)=N\O	E coli Lon inh 22.6 | eLon confirm inactive
O=C(NC1CCCCN(Cc2ccc(Cl)cc2)C1=O)c1ccccc1-c1ccc(Cl)c(Cl)c1 (centres undefined)	none (no result: E coli Lon inh, GSTO1 counter, PAD4 inh)
Cc1ccc(-c2[nH]c3cc(C(=O)NCCCn4ccnc4)ccc3c(=O)c2O)cc1	E coli Lon inh 125.0 | eLon confirm 92.1
O=C(CSCc1nc2c(nnn2Cc2ccc(F)cc2)c(=O)[nH]1)Nc1cccc(C(F)(F)F)c1	E coli Lon inh 16.4 | eLon confirm inactive
COC(=O)[C@]12C[C@H](CC(=O)NCCCN3CCCC3=O)C(=O)N(Cc3ccc(Cl)cc3Cl)C1=C[C@H](COCc1ccccc1)O[C@@H]2C	none (no result: E coli Lon inh, GSTO1 counter, PAD4 inh)
O=C(CSc1ccccc1)Nc1ccccc1C(=O)O	none
O=C1NC2=C(C(=O)CCC2)C(c2ccccc2[N+](=O)[O-])N1 (centres undefined)	E coli Lon inh 24.5 | eLon confirm inactive
CC(=O)Nc1nc(C)c(Oc2ccccc2)c(=O)[nH]1	E coli Lon inh 23.1 | eLon confirm inactive
O=C(CN1C(=O)C2CC=C(Cl)CC2C1=O)NCc1ccccc1 (centres undefined)	E coli Lon inh 34.3 | eLon confirm 38.4
CCOC(=O)N1CCC(NC(=O)Cn2c3c(c(-c4ccccc4Cl)cc2=O)CCC3)CC1	E coli Lon inh 19.8 | eLon confirm inactive
CCOC(=O)c1c2c3c(cccc3n(C)c1=O)C(=O)c1ccccc1-2	E coli Lon inh 143.7 | eLon confirm 65.1
Cc1ccc(C(=O)N2CCC[C@@H]2C(=O)N2CCC[C@H]2C(=O)NCc2ccccc2)cc1	none (no result: E coli Lon inh, GSTO1 counter, PAD4 inh)
COc1ccc(CCNC(=O)c2ccc3c(c2)N(Cc2ccc(F)cc2)CCS3)c(OC)c1	E coli Lon inh 18.5 | eLon confirm inactive
CC(C)(C)c1ccc(NC(=O)CCNC(=O)c2ccco2)cc1	none
O=c1[nH]nc(-c2ccc(F)cc2)cc1Cc1ccccc1	E coli Lon inh 31.5 | eLon confirm inactive
Oc1c(N=Nc2nn[nH]n2)ccc2ccccc12	E coli Lon inh 48.1, TDP2 absorb 26.3, PRMT1 inh 34.7 (no result: GSTO1 counter, PAD4 inh) | eLon confirm 25.2
CC(C)C[C@@H]1COc2cc(Br)ccc2S(=O)(=O)N1Cc1cn(Cc2ccccc2)nn1	none (no result: E coli Lon inh, GSTO1 counter, PAD4 inh)
Cc1cc(Cl)ccc1OC(C)C(=O)NN=C1CCCCCC1 (centres undefined)	E coli Lon inh 21.3 | eLon confirm inactive
O=C1CC(C(=O)Nc2ccccc2C(=O)O)C(c2ccccc2)O1 (centres undefined)	E coli Lon inh 18.5 | eLon confirm inactive
CCOC(=O)C1=C(c2ccccc2)N=c2s/c(=C\c3cc(OC)c(OC)c(OC)c3)c(=O)n2C1c1cccs1 (centres undefined)	none
NC(=O)c1ccc(-c2ccc(Br)cc2)o1	none
COc1ccc2nc(C)cc(SCC(=O)N/N=C/c3cccc4ccccc34)c2c1	none
O=C(C=Cc1ccccc1Cl)c1ccccc1	none (no result: GSTO1 counter, PAD4 inh)
Cc1cc2cc3c(cc2n2c(SCC(=O)Nc4nc(-c5ccccc5)cs4)nnc12)OCO3	none (no result: E coli Lon inh, GSTO1 counter, PAD4 inh)
Cc1cc(/C=C2\SC(=O)N(CC(=O)Nc3ccccc3F)C2=O)c(C)n1C	none
CCC[C@H]1[C@@H](OC(=O)NCc2ccc(C(F)(F)F)cc2)CC[C@@]23CCCN2C(=O)CCC[C@@H]13	none (no result: E coli Lon inh, GSTO1 counter, PAD4 inh)
CCOc1ccc(-n2c(SCC(=O)Nc3ccc4c(c3)OCCO4)nnc2-c2ccncc2)cc1	none (no result: E coli Lon inh, GSTO1 counter, PAD4 inh)
COc1ccc(C2(c3ccc(OC(C)=O)cc3OC(C)=O)CC(c3ccccc3)NC(=S)N2)cc1 (centres undefined)	E coli Lon inh 20.6 | eLon confirm inactive
O=C(CN1CCCc2ccccc21)NC(=O)NCc1ccco1	E coli Lon inh 53.2 | eLon confirm inactive
CCOC(=O)c1c2c3c(c(Cl)ccc3[nH]c1=O)C(=O)c1ccccc1-2	E coli Lon inh 17.2 (no result: GSTO1 counter, PAD4 inh) | eLon confirm 38.1
CCCCNC(=O)C1(C(=O)C2CC2)CC(C(=O)OCC)=NO1 (centres undefined)	none (no result: E coli Lon inh, GSTO1 counter, PAD4 inh)
COC(C[C@@H]1O[C@@H]1[C@@H](O)[C@H](C)OCc1ccccc1)OC	none (no result: GSTO1 counter, PAD4 inh)
Nc1nc(Cl)cc(Oc2ccc([N+](=O)[O-])cc2)n1	E coli Lon inh 16.3 | eLon confirm 20.2
Cn1c(=O)c2[nH]c(SCC(=O)NCCc3cccc(F)c3)nc2n(C)c1=O	none (no result: E coli Lon inh, GSTO1 counter, PAD4 inh)
Cc1cc(CN(C)C(=O)c2cc(COc3ccc(F)cc3Cl)on2)n[nH]1	E coli Lon inh 31.8 | eLon confirm inactive
COc1cc(-n2c(C)nc3cc(C(=O)N4CCN(C(C)=O)CC4)ccc32)cc(OC)c1OC	none (no result: E coli Lon inh, GSTO1 counter, PAD4 inh)
Cc1cccc(Cn2cc(COC(=O)Nc3ccc(F)cc3)nn2)c1	none (no result: E coli Lon inh, GSTO1 counter, PAD4 inh)
Cc1cc(NS(=O)(=O)c2ccccc2)ccc1NS(=O)(=O)c1ccccc1	none (no result: GSTO1 counter, PAD4 inh)
Nc1nc(NCCO)nc(NC2CCCCC2)c1[N+](=O)[O-]	E coli Lon inh 43.3 | eLon confirm inactive

Compound activity (PubChem BioAssay)
